These results are taken from ChEMBL document CHEMBL3875205, “Macrocyclic MEK1/2 inhibitor with efficacy in a mouse model of cardiomyopathy caused by lamin A/C gene mutation” (Bioorg Med Chem, 2017).

SMILES strings stand for the structures. Calls of active or inactive are those of the source. The rule behind the calls is not given here.

Assay [1] addresses T1, Dual specificity mitogen-activated protein kinase kinase; MEK1/2 (Homo sapiens, UniProt P36507+Q02750). Briefly: Inhibition of MEK1/2 in HEK293 cells assessed as reduction in ERK1/2 phosphorylation at 0.001 to 1 uM after 24 hrs by immunoblot method. The assay is classed as cell-based. A digest of the protocol:
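HEK-293 cells were grown in DMEM with 10% FBS, seeded at 5.0×10^5 per well and grown 24 h. After rinsing, they were exposed 24 h to serial dilutions from 1 to 0.001 µM final, or to Cremophor EL/saline vehicle. Cells were then washed with PBS, extracted and immunoblotted for phospho- and total ERK1/2.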

The subject of assay [2] is Mus musculus. Briefly: In vivo inhibition of MEK1/2 in LmnaH222P/H222P mouse model of cardiomyopathy assessed as reduction in ERK1/2 phosphorylation in heart at 3 to 6 mg/kg/day, po administered 6 days per week via gavage starting from 14 weeks of age up to 20 weeks of age by immunoblot method. The assay is classed as functional, organism-based. A digest of the protocol: (§1)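 Heart, liver and quadriceps from male mutant mice gavaged 3 or 6 mg/kg/day (weeks 14–20) were homogenized for protein. Proteins were run on SDS-PAGE, transferred to nitrocellulose and probed for phospho- and total ERK1/2 with HRP secondaries and chemiluminescence. Scanned blots were quantified as the pERK1/2 to total ERK1/2 ratio; n = 3, means ± SE.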
For orientation: In western blotting, separated proteins are transferred to a membrane and probed.

Assay [3] deals with Mus musculus. Briefly: In vivo inhibition of MEK1/2 in LmnaH222P/H222P mouse model of cardiomyopathy assessed as reduction in ERK1/2 phosphorylation in liver at 3 to 6 mg/kg/day, po administered 6 days per week via gavage starting from 14 weeks of age up to 20 weeks of age by immunoblot method. The assay is classed as functional, organism-based. A digest of the protocol:
as §1

For assay [4], the system named is Mus musculus. Briefly: In vivo inhibition of MEK1/2 in LmnaH222P/H222P mouse model of cardiomyopathy assessed as reduction in ERK1/2 phosphorylation in quadriceps muscle at 6 mg/kg/day, po administered 6 days per week via gavage starting from 14 weeks of age up to 20 weeks of age by immunoblot method. The assay is classed as functional, organism-based. The method, boiled down:
as §1

Assay [5] in a line: Cardioprotective activity in LmnaH222P/H222P mouse model of cardiomyopathy assessed as left ventricular end diastolic diameter at 3 mg/kg/day, po administered 6 days per week via gavage starting from 14 weeks of age up to 20 weeks of age by echocardiographic method (reference value: 3.96 +/- 0.08 millimeter). The assay is classed as functional, organism-based. The note with it: Heart.

Assay [6] in a line: Cardioprotective activity in LmnaH222P/H222P mouse model of cardiomyopathy assessed as left ventricular end diastolic diameter at 6 mg/kg/day, po administered 6 days per week via gavage starting from 14 weeks of age up to 20 weeks of age by echocardiographic method (reference value: 3.96 +/- 0.08 millimeter). The assay is classed as functional, organism-based. The note with it: Heart.

Assay [7] is described as follows: Cardioprotective activity in LmnaH222P/H222P mouse model of cardiomyopathy assessed as left ventricular end systolic diameter at 3 mg/kg/day, po administered 6 days per week via gavage starting from 14 weeks of age up to 20 weeks of age by echocardiographic method (reference value: 3.32 +/- 0.1 millimeter). The assay is classed as functional, organism-based. Conditions: Heart.

Assay [8] is described as follows: Cardioprotective activity in LmnaH222P/H222P mouse model of cardiomyopathy assessed as left ventricular end systolic diameter at 6 mg/kg/day, po administered 6 days per week via gavage starting from 14 weeks of age up to 20 weeks of age by echocardiographic method (reference value: 3.32 +/- 0.1 millimeter). The assay is classed as functional, organism-based. The note with it: Heart.

A short description of assay [9]: Cardioprotective activity in LmnaH222P/H222P mouse model of cardiomyopathy assessed as left ventricular fractional shortening at 3 mg/kg/day, po administered 6 days per week via gavage starting from 14 weeks of age up to 20 weeks of age by echocardiographic method (reference value: 16.36 +/- 1.08%). The note with it: Heart. The assay is classed as functional, organism-based.

A short description of assay [10]: Cardioprotective activity in LmnaH222P/H222P mouse model of cardiomyopathy assessed as left ventricular fractional shortening at 6 mg/kg/day, po administered 6 days per week via gavage starting from 14 weeks of age up to 20 weeks of age by echocardiographic method (reference value: 16.36 +/- 1.08%). The assay is classed as functional, organism-based. The note with it: Heart.

Assay [11] can be described thus: Cardioprotective activity in LmnaH222P/H222P mouse model of cardiomyopathy assessed as heart rate at 3 mg/kg/day, po administered 6 days per week via gavage starting from 14 weeks of age up to 20 weeks of age by echocardiographic method (reference value: 502.73 +/- 0.46 bpm). The assay is classed as functional, organism-based.
Assay [12] in a line: Cardioprotective activity in LmnaH222P/H222P mouse model of cardiomyopathy assessed as heart rate at 6 mg/kg/day, po administered 6 days per week via gavage starting from 14 weeks of age up to 20 weeks of age by echocardiographic method (reference value: 502.73 +/- 0.46 bpm). The assay is classed as functional, organism-based.
The nature of assay [13]: Cardioprotective activity in LmnaH222P/H222P mouse model of cardiomyopathy assessed as reduction in Nppa mRNA expression in heart at 3 to 6 mg/kg/day, po administered 6 days per week via gavage starting from 14 weeks of age up to 20 weeks of age by qRT-PCR method relative to placebo treated control. The assay is classed as functional, organism-based. The method, boiled down: (§2)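 Hearts from male Lmna H222P/H222P mice gavaged 6 days/week, weeks 14–20, with vehicle or 3 or 6 mg/kg/day. Real-time RT-PCR with SYBR green and 200 nM of each primer; 95°C 2 min, then 50 cycles of 95°C 30 s and 62°C 30 s. ΔΔCT method normalized to Gapdh; fold change versus placebo (n = 5, 5, 6).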
(In qPCR the cycle at which signal appears reflects the starting amount.)

Assay [14] in a line: Cardioprotective activity in LmnaH222P/H222P mouse model of cardiomyopathy assessed as reduction in Myl7 mRNA expression in heart at 6 mg/kg/day, po administered 6 days per week via gavage starting from 14 weeks of age up to 20 weeks of age by qRT-PCR method relative to placebo treated control. The assay is classed as functional, organism-based. The method, boiled down: as §2

Assay [15] can be described thus: Cardioprotective activity in LmnaH222P/H222P mouse model of cardiomyopathy assessed as reduction in myocardial fibrosis administered 6 days per week via oral gavage starting from 14 weeks of age up to 20 weeks of age by masson trichrome staining based assay. The assay is classed as functional, tissue-based. Conditions: Heart. The method, boiled down:
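Left ventricles from male mutant mice dosed 3 or 6 mg/kg/day by gavage (weeks 14–20) were fixed in 4% formaldehyde for 48 h, paraffin-embedded, cut at 5 μm and stained with Masson trichrome. Graded 0–4 for vacuolation and fibrosis: 0–2 no fibrosis with none, mild or moderate vacuolation; 3 mild fibrosis; 4 severe fibrosis. n = 5, 5, 6.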

The subject of assay [16] is Mus musculus. Briefly: In vivo inhibition of MEK1/2 in LmnaH222P/H222P mouse model of cardiomyopathy assessed as reduction in ERK1/2 activation-mediated muscular dystrophy by measuring inhibition of serum creatine phosphokinase activity at 6 mg/kg/day, po administered 6 days per week via gavage starting from 14 weeks of age up to 20 weeks of age. The assay is classed as functional, organism-based. The method, boiled down: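 Serum from male Lmna H222P/H222P mice gavaged with vehicle or 3 or 6 mg/kg/day from 14 to 20 weeks of age was assayed for creatine phosphokinase activity. Means ± SE, n = 10 per group.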

Assay [17] concerns Mus musculus. Briefly: In vivo inhibition of MEK1/2 in LmnaH222P/H222P mouse model of cardiomyopathy assessed as reduction in ERK1/2 activation-mediated muscular dystrophy by measuring increase in forelimb grip fatigue index at 6 mg/kg/day, po administered 6 days per week via gavage starting from 14 weeks of age up to 20 weeks of age. The assay is classed as functional, organism-based. A digest of the protocol: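 Forelimb grip strength was tested by an investigator blind to treatment on two consecutive days and normalized to body mass. Fatigue index = (C+D)/(A+B), where A–D are sums of pulls 1–3, 4–6, 10–12 and 13–15; a value of 1 means no fatigue. Mice were gavaged from weeks 14–20; n = 7 placebo, 6 treated.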

In assay [18] the target is T1, Dual specificity mitogen-activated protein kinase kinase; MEK1/2. Briefly: Inhibition of MEK1/2 in human HT-29 cells assessed as reduction in cell proliferation after 72 hrs by CellTiter-Glo assay. The assay is classed as cell-based. A digest of the protocol: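 HT-29 cells were plated at 2,000/well in DMEM or RPMI with 10% FBS and left overnight at 37°C, 5% CO2. Medium was replaced with compound at 3-fold dilutions from 3.3 µM to 4.5 nM. After 72 h, viability was read by CellTiter-Glo luminescence and IC50 calculated.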
Background: Cellular ATP, detected with luciferase, serves as a proxy for viable cell number.

T1 sequence (P36507 whole entry, looked up): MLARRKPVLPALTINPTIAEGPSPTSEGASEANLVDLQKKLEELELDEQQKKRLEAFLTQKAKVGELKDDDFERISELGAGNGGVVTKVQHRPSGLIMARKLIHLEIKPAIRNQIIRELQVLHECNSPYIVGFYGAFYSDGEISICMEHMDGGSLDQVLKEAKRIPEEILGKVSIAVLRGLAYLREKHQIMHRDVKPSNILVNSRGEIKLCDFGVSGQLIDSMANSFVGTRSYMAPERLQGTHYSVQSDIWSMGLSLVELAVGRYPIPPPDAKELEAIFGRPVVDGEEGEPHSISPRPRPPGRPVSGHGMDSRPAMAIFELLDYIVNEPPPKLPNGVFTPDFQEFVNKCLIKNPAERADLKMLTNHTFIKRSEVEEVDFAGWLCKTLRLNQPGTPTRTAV
T1 sequence (Q02750 whole entry, looked up): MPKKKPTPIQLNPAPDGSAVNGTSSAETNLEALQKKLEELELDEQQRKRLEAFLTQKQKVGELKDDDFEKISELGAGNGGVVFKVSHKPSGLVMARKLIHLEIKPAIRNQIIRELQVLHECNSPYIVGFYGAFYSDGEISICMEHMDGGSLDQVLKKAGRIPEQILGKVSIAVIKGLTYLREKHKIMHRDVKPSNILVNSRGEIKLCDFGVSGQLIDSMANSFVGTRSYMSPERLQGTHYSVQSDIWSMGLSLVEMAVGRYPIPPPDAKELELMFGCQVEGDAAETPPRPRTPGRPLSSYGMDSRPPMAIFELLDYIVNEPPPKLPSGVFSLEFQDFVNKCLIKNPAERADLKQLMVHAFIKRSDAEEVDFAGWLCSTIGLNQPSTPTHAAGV

Turning to `O=S1(=O)Nc2c(cc(F)c(F)c2Nc2ccc(I)cc2F)OCC(O)C(O)CC12CC2` (single isomer, unassigned; form 1), the inhibition result (in assay [1]; in the assay on Mus musculus [2]; with Mus musculus [3]; in the assay with Mus musculus [4]; in the assay with Mus musculus [16]; in the assay on Mus musculus [17]) was “Active” in each case. Further, the Activity in assay [5] is 4 mm; in [6] it was 3.77 mm; in [7], 3.24 mm; in assay [8] it was 3.02 mm; in assay [9], 19.4%; in assay [10], 20.6%. Further, the Activity in assay [11] was 504 bpm; in assay [12], 502 bpm; in [15], “Dose-dependent effect”. For the same compound, the outcome in [13] and in assay [14] was Active.

A word on the IC50: it is the concentration at which inhibition is half-maximal. Consider `O=S1(=O)Nc2c(cc(F)c(F)c2Nc2ccc(I)cc2F)OCC(O)C(O)CC12CC2` (single isomer, unassigned; form 2), for which, in [18], the half-inhibitory concentration (IC50) is 400 nM.
